Tests used:
Assay type in all cases: functional
Candida albicans = assay: Antifungal activity against Candida albicans ATCC 76615 after 24 hrs by micro-broth dilution method; details: ATCC 76615, 24 h
Method in brief: (§1)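 Broth microdilution per NCCLS. Spore suspension in sterile distilled water, taken from 1-day-old cultures on Sabouraud agar, final 1–5×10^3 spores/mL. Compounds diluted from stocks in RPMI 1640 to eleven concentrations, 0.25–256 µg/mL. Incubation 35 °C, 24 h. Growth scored visually and spectrophotometrically. MIC is the lowest concentration arresting fungal growth.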

Bacillus = assay: Antibacterial activity against Bacillus proteus ATCC 13315 after 24 hrs by micro-broth dilution method; details: ATCC 13315, 24 h
Method in brief: (§2)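 MIC by broth microdilution following NCCLS methods. Inoculum adjusted in sterile saline to 1×10^4–1×10^5 CFU. Compounds from DMSO stocks, two-fold serial dilutions in Mueller-Hinton broth at 256 down to 0.25 µg/mL. Incubation 37 °C, 24 h. DMSO solvent control at matching dilutions. Growth read visually and spectrophotometrically. MIC is the lowest concentration arresting growth.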

Aspergillus fumigatus = assay: Antifungal activity against Aspergillus fumigatus ATCC 96918 after 24 hrs by micro-broth dilution method; details: ATCC 96918, 24 h; method in brief: as §1
Bacillus subtilis = assay: Antibacterial activity against Bacillus subtilis ATCC 21216 after 24 hrs by micro-broth dilution method; details: ATCC 21216, 24 h; method in brief: as §2
Pseudomonas aeruginosa = assay: Antibacterial activity against Pseudomonas aeruginosa ATCC 27853 after 24 hrs by micro-broth dilution method; details: ATCC 27853, 24 h; method in brief: as §2
Staphylococcus aureus [1] = assay: Antibacterial activity against methicillin-resistant Staphylococcus aureus N315 after 24 hrs by micro-broth dilution method; details: N315, 24 h
Method in brief: (§3)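 Broth microdilution per NCCLS in Mueller-Hinton broth. Inoculum adjusted in sterile saline to 1×10^4–1×10^5 CFU. Compounds taken from DMSO stocks and serially diluted two-fold to final 256–0.25 µg/mL (11 levels). Incubation 37 °C, 24 h, with a DMSO solvent control. Growth read visually and spectrophotometrically. MIC is the lowest concentration that arrests growth.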

Escherichia coli = assay: Antibacterial activity against Escherichia coli ATCC 25922 after 24 hrs by micro-broth dilution method; details: ATCC 25922, 24 h; method in brief: as §2
Staphylococcus aureus [2] = assay: Antibacterial activity against Staphylococcus aureus ATCC 29213 after 24 hrs by micro-broth dilution method; details: ATCC 29213, 24 h; method in brief: as §3

| SMILES | MIC (Candida albicans) [µg/mL] | MIC (Bacillus) [µg/mL] | MIC (Aspergillus fumigatus) [µg/mL] | MIC (Bacillus subtilis) [µg/mL] | MIC (Pseudomonas aeruginosa) [µg/mL] | MIC (Staphylococcus aureus [1]) [µg/mL] | MIC (Escherichia coli) [µg/mL] | MIC (Staphylococcus aureus [2]) [µg/mL] |
| --- | --- | --- | --- | --- | --- | --- | --- | --- |
| Fc1ccc(CN(CCn2cnc3ccccc32)CCn2cnc3ccccc32)c(F)c1.O=[N+]([O-])O | > 256 | 128 | > 256 | > 256 | > 256 | 256 | > 256 | 128 |
| Cl.Fc1ccc(CN(CCn2cnc3ccccc32)CCn2cnc3ccccc32)c(F)c1 | > 256 | 64 | > 256 | > 256 | > 256 | 128 | > 256 | 32 |

From ChEMBL document CHEMBL1240446, “Synthesis and biological activities of novel amine-derived bis-azoles as potential antibacterial and antifungal agents” (2010)
